Active and inactive are the calls of the source. No cut-off for these calls is given here.
How the values were obtained:
[1] = target: T1, NAD-dependent protein deacetylase sirtuin-1 (Homo sapiens, UniProt Q96EB6); assay: Activation of N-terminal His6-tagged SIRT1 (156 to 664 amino acid residues) (unknown origin) expressed in Escherichia coli BL21(DE3) using ac-RHKKac-AMC as substrate after 45 mins by fluorometric analysis
T1 sequence (Q96EB6 whole entry): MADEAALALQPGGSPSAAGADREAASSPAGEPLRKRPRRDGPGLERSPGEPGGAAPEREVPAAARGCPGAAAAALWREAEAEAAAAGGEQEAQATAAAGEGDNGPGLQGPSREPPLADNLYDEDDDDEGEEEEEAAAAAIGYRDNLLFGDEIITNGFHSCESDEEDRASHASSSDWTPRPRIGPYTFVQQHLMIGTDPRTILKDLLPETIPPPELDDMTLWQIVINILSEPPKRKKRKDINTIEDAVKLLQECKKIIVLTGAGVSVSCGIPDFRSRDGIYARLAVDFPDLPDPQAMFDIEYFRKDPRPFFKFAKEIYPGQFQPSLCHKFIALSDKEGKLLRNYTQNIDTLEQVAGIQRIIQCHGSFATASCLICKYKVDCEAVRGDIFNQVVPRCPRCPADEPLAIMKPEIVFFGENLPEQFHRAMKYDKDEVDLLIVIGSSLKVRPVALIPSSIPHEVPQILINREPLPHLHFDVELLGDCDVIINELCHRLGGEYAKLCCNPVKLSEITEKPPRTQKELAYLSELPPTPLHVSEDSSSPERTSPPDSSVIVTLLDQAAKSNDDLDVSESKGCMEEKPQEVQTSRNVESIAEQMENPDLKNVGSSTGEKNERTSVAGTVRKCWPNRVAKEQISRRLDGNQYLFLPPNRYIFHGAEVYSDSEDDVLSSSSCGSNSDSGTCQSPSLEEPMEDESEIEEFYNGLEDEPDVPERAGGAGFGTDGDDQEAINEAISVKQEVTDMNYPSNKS

[2] = target: T2, NAD-dependent protein deacetylase sirtuin-1 (Homo sapiens) (UniProt Q96EB6); assay: Activation of N-terminal His6-tagged SIRT1 (156 to 664 amino acid residues) (unknown origin) expressed in Escherichia coli BL21(DE3) using ac-RHKKac-AMC as substrate at 50 uM after 45 mins by fluorimetric analysis relative to control
T2 sequence (whole entry): T1 sequence (Q96EB6 whole entry)
Outline: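 Fluorogenic deacetylation screen: 1 μM SIRT1 with 750 μM NAD⁺ and 31.25 μM ac-RHKK_ac-AMC in Tris buffer (25 mM Tris, 137 mM NaCl, 2.7 mM KCl, 1 mM MgCl₂, pH 8.0). Compounds at 50 μM from DMSO stocks; DMSO alone as blank. Trypsin then releases AMC from deacetylated peptide; fluorescence read at 340/490 nm.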

[3] = target: T2, NAD-dependent protein deacetylase sirtuin-1 (Homo sapiens); assay: Activation of SIRT1 in human MCF7 cells assessed as reduction in doxorubicin-induced acetyl-p53 level up to 100 uM after 6 hrs by Western blotting analysis; type: cell-based
Outline: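 MCF-7 cells were seeded at 1 × 10⁵ per well in DMEM with 10% FCS and grown 24 h at 37 °C, 5% CO₂. Graded compound concentrations were added together with 0.1 μM TSA and 5 μM doxorubicin for 6 h. Lysate (50 μg protein) was run on a 9% gel and blotted with an anti-acetyl-p53 (Lys382) polyclonal antibody at 4 °C overnight, then HRP anti-rabbit IgG with chemiluminescence.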

[4] = target: T3, NAD-dependent protein deacetylase sirtuin-2 (Homo sapiens) (UniProt Q8IXJ6); assay: Activation of at N-terminal GST-tagged SIRT2 (34 to 356 amino acid residues) (unknown origin) expressed in Escherichia coli BL21(DE3) using ac-RHKKac-AMC as substrate at 50 uM after 45 mins by fluorometric analysis relative to control
T3 sequence (whole entry): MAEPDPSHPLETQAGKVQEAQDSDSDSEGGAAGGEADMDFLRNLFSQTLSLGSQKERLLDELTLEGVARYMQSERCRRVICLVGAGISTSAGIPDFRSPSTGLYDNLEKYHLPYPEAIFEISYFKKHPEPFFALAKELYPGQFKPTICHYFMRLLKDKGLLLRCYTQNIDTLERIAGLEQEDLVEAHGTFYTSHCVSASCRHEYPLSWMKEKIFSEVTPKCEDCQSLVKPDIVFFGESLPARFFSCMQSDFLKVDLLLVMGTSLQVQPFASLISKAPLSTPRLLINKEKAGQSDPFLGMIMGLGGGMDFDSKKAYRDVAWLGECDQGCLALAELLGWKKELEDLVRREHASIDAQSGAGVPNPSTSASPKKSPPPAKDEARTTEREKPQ
Outline: (§1)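 Fluorescent deacetylation assay in 25 mM Tris, 137 mM NaCl, 2.7 mM KCl, 1 mM MgCl₂, pH 8.0, with 750 μM NAD⁺ and 31.25 μM ac-RHKK_ac-AMC. Enzyme was 3.6 μM SIRT3 or 4.2 μM GST-SIRT2, set to match SIRT1 activity. Trypsin released AMC from the deacetylated peptide, read at ex 340 / em 490 nm. Compounds were added from DMSO (DMSO as blank): single point at 50 μM, or 3-fold DMSO dilution series. EC1.5 (concentration giving 50% activity increase) and maximum activation were fitted to a dose–response function.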

[5] = target: T4, NAD-dependent protein deacetylase sirtuin-2 (Homo sapiens, UniProt Q8IXJ6); assay: Activation of at N-terminal GST-tagged SIRT2 (34 to 356 amino acid residues) (unknown origin) expressed in Escherichia coli BL21(DE3) using ac-RHKKac-AMC as substrate after 45 mins by fluorometric analysis; outline: as §1
T4 sequence (Q8IXJ6 whole entry): T3 sequence (whole entry)

[6] = target: T2, NAD-dependent protein deacetylase sirtuin-1 (Homo sapiens); assay: Activation of N-terminal His6-tagged SIRT1 (156 to 664 amino acid residues) (unknown origin) expressed in Escherichia coli BL21(DE3) using ac-RHKKac-NH2 as substrate after 45 mins by HPLC analysis

SMILES	EC50 [1]	max activation [2]	other results
O=C(Nc1ccccc1-c1cn2c(CN3CCNCC3)csc2n1)c1ccc2occc2c1	6.9 µM	380%	
COc1c(Br)cc(/C=N/NC(=O)c2ccc3cc(Br)ccc3c2)c(O)c1Br		119%	
O=C(N/N=C/c1cc(Br)c(O)c(Br)c1O)c1cc2ccccc2cc1O	4.5 µM	375%	
O=C(Nc1ccccc1-c1cn2c(CN3CCNCC3)csc2n1)c1cnc2ccccc2n1		781%	
O=C(Nc1ccccc1-c1cn2c(CN3CCNCC3)csc2n1)c1cccc2cccnc12	45 µM	208%	
Cc1ccc(C(=O)N/N=C/c2cc(Br)c(O)c(Br)c2O)cc1	9.6 µM	161%	
O=C(N/N=C/c1cc(Br)c(O)c(Br)c1O)c1ccc(Cl)cc1	7 µM	174%	
COc1c(/C=N/NC(=O)c2ccc(-c3ccccc3)cc2)cc(Br)c(O)c1Br	18.1 µM	191%	
COc1c(Br)cc(/C=N/NC(=O)c2ccc(-c3ccccc3)cc2)c(O)c1Br	28.1 µM	242%	
N#Cc1ccc(O)c(-c2ccc(C(=O)N/N=C/c3cc(Br)c(O)c(Br)c3O)cc2)c1	3.7 µM	196%	
COc1cc(OC)cc(C(=O)N/N=C/c2cc(Br)c(O)c(Br)c2O)c1		112%	
COc1c(/C=N/NC(=O)c2ccc3cc(Br)ccc3c2)cc(Br)c(O)c1Br	8.7 µM	298%	
O=C(N/N=C/c1cc(Br)c(O)c(Br)c1O)c1ccc(C(F)(F)F)cc1	20.5 µM	161%	
N#Cc1ccc2cc(C(=O)N/N=C/c3cc(Br)c(O)c(Br)c3O)ccc2c1	4.4 µM	433%	
O=C(N/N=C/c1cc(Br)c(O)c(Br)c1O)c1cccc(-c2ccccc2)c1	18.3 µM	212%	
O=C(Nc1ccccc1-c1cn2c(CN3CCNCC3)csc2n1)C1CCCC1	130 µM	383%	
O=C(Nc1ccccc1-c1cn2c(CN3CCNCC3)csc2n1)c1ccccc1	25 µM	322%	
O=C(N/N=C/c1cc(Br)c(O)c(Br)c1O)c1ccc2c(c1)Cc1ccccc1-2	5.4 µM	212%	max activation [4]: 206%; EC50 [5]: 16.5 µM
O=C(Cc1ccccc1)Nc1ccccc1-c1cn2c(CN3CCNCC3)csc2n1	14 µM	130%	
O=C(N/N=C/c1ccc(O)cc1O)c1ccc(-c2ccccc2)cc1	10.4 µM	157%	
O=C(N/N=C/c1cc(Br)c(O)c(Br)c1O)c1ccc2ncccc2c1	55.2 µM	239%	
COc1ccc(C(=O)Nc2ccccc2-c2cn3c(CN4CCNCC4)csc3n2)c(OC)c1	31 µM	197%	

Second part, led by results:

EC50 [1]	max activation [2]	SMILES	other results
0.9 µM	624%	COc1ccc2cc(C(=O)N/N=C/c3cc(Br)c(O)c(Br)c3O)ccc2c1	Activity [3]: Active
0.9 µM	216%	O=C(N/N=C/c1cc(Br)c(O)c(Br)c1O)c1ccc(-c2ccccc2C(F)(F)F)cc1	
2.3 µM	368%	CS(=O)(=O)c1ccc2cc(C(=O)N/N=C/c3cc(Br)c(O)c(Br)c3O)ccc2c1	
0.61 µM	381%	O=C(Nc1ccccc1-c1cn2c(CN3CCNCC3)csc2n1)c1cc2ccccc2o1	
2 µM	314%	O=C(N/N=C/c1cc(Br)c(O)c(Br)c1O)c1ccc(-c2cccnc2)cc1	
1.6 µM	331%	O=C(N/N=C/c1cc(Br)c(O)c(Br)c1O)c1ccc2ccccc2c1	
2.3 µM	467%	O=C(N/N=C/c1cc(Br)c(O)c(Br)c1O)c1ccc(-c2ccccn2)cc1	
1.6 µM	390%	O=C(N/N=C/c1cc(Br)c(O)c(Br)c1O)c1ccc(-c2ccncc2)cc1	
3.4 µM	380%	O=C(N/N=C/c1cc(Br)c(O)c(Br)c1O)c1ccc(-c2ccc3c(c2)OCO3)cc1	
3.7 µM	928%	COc1cccc(C(=O)Nc2ccccc2-c2cn3c(CN4CCNCC4)csc3n2)c1	
0.68 µM	301%	O=C(Nc1ccccc1-c1cn2c(CN3CCNCC3)csc2n1)c1cnc2ccccc2c1	
1.7 µM	246%	O=C(N/N=C/c1cc(Br)c(O)c(Br)c1O)c1ccc(-c2ccccc2)cc1	
1.7 µM	270%	O=C(Nc1ccccc1-c1cn2c(CN3CCNCC3)csc2n1)c1ccncn1	
2.6 µM	267%	O=C(N/N=C/c1cc(Br)c(O)c(Br)c1O)c1ccc2cc(-c3ccco3)ccc2c1	
0.99 µM	440%	O=C(Nc1ccccc1-c1cn2c(CN3CCNCC3)csc2n1)c1ccc2ccccc2n1	
1.8 µM	271%	COc1cc(C(=O)Nc2ccccc2-c2cn3c(CN4CCNCC4)csc3n2)cc(OC)c1OC	Activity [6]: inactive
2.1 µM	374%	O=C(N/N=C/c1cc(Br)c(O)c(Br)c1O)c1ccc(-c2ccco2)cc1	
